# The entries come from a sample that favours hits as a whole.
# S1P4 antagonist = antagonists of human S1P4 receptor | O95977 | 220,000 compounds, 0.26% hits | S1P4-expressing cells, antagonist mode, reporter read-out | inhibition, % at 4.98 µM; in the data active means inhibition above about 29%;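 further: 0% = wells stimulated with agonist and 100% = vehicle wells without agonist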
# Target sequence (O95977 whole entry, looked up): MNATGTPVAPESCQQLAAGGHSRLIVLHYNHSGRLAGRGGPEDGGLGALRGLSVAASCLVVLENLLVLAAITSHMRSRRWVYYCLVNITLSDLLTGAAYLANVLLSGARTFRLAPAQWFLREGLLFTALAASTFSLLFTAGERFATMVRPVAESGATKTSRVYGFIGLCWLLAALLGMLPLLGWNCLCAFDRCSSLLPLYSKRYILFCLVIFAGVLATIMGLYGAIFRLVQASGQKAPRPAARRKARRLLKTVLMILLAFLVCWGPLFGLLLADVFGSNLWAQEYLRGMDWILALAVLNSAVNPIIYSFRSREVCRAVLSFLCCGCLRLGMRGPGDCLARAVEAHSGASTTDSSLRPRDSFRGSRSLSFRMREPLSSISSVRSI
# S1P4 agonist = agonists of human S1P4 receptor; activation, % at 4.98 µM; S1P4-expressing cell line, agonist reporter assay; 220,000 compounds, 0.35% hits; O95977; in the data active means activation above about 11%;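 further: 0% = DMSO vehicle and 100% = reference agonist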
# Lmaj promast = inhibitors of Leishmania major promastigote growth; Leishmania major promastigotes, resazurin fluorescence viability; inhibition, % at 10 µM; 200,000 compounds, 9% hits; in the data active means inhibition above about 50%;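 further: promastigotes grown with compound for 44 hours at 28 °C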
# S1P3 antag = blocks the human S1P3 receptor; Q99500; CHO S1P3 NFAT-BLA reporter, FRET fluorescence, antagonist mode; inhibition, % at 4.98 µM; 170,000 compounds, 0.27% hits; AID 485;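 active means inhibition above the plate cutoff, the mean inhibition of test wells on that plate plus 3 SD, cut at about 28% in these data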;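 further: cells challenged with S1P at its EC80 of 0.8 µM; blue over green emission ratio from cleaved BLA substrate after 4 h stimulation; 0% = S1P-stimulated wells and 100% = unstimulated DMSO-only wells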
# Mdm2 ligase inh = inhibitors of human Mdm2 E3 ubiquitin ligase; signal enhancement, % at 5 µM; 210,000 compounds, 0.11% hits; cell-based MDM2 ubiquitination luciferase reporter, 2 h; 0 = plate control, 100 = twice control, blank-subtracted; Q00987;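 active means signal enhancement of 30% or more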;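 further: luminescence tracks abundance of the self-degrading MDM2-luciferase fusion protein; higher signal means inhibition of MDM2 E3 ligase activity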
#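 Assay system: mammalian cells stably expressing self-ubiquitinating, self-degrading MDM2 E3–luciferase fusion. Quantity: 2000 cells in each well. Medium: DMEM culture medium. Compound dosing: single-point 5 µM. Timing: cell settling 4 h, compound treatment 2 h, both 37 °C. Technique: luciferase luminescence. Read-out basis: percent signal gain over controls, blank-subtracted. Benchmarks: plate controls and plate blanks.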
# An asterisk follows results filed as active; nt = not tested or not shown.
SMILES,S1P4 antagonist,S1P4 agonist,Lmaj promast,S1P3 antag,Mdm2 ligase inh
O=C(C1CCC(Cn2c(=S)[nH]c3ccccc3c2=O)CC1)N1CCN(c2ccccn2)CC1 (stereo unspecified),-12,0,99*,-16,-2
O=C1CC(C(=O)O)S/C(=N\NC(=O)c2ccc(F)cc2)N1 (stereo unspecified),-14,1,73*,0,-3
COCCNC(=O)c1ccccc1NC(=O)c1ccccc1SC,-16,0,1,4,-7
CCCNC(=O)c1c(N)n(-c2cc(OC)cc(OC)c2)c2nc3ccccc3nc12,-22,1,30,-5,-18
O=C(Nc1ccccc1N1CCN(c2ccc(F)cc2)CC1)C1CCCCC1,4,1,31,4,-29
O=C(Nc1nc(-c2ccccc2)c(-c2ccccc2)s1)c1ccc(S(=O)(=O)N2CCCC2)cc1,7,1,98*,nt,-4
CCC(C)(C)n1nnnc1CN(Cc1cc2cc(OC)ccc2[nH]c1=O)C1CCCC1,-24,-1,98*,17,-9
C#CC(=O)N(c1ccc(OC)c(OC)c1)C(C(=O)NC1CCCC1)c1cccs1 (stereo unspecified),16,-4,100*,nt,-1
Cn1cc(CN2CCN(CCc3ccccc3)C(CCO)C2)cn1 (stereo unspecified),5,2,-2,-5,-8
O=C(/C=C/c1ccc(Cl)cc1)N1CCN(c2ccccn2)CC1,-21,-3,3,-7,-18
CCC(=O)NC(c1ccccc1OC)c1ccc2cccnc2c1O (stereo unspecified),-9,3,100*,nt,0
COc1ccc(-c2n[nH]c(C)c2-c2cnn(-c3ccccc3)c2)c(O)c1C,-12,1,67*,nt,-17
Cc1ccc(C(=O)n2c(-c3ccccc3)cnc2SCC(=O)Nc2ccc(C)cc2C)cc1,-25,3,28,-6,-1
OCCNc1nc(-c2ccccc2)nc2ccccc12,-17,0,20,-3,-11
COc1ccc(/C=C2\CCc3ccccc3C2=O)cc1Cn1cccn1,8,0,86*,nt,-14
CC1C2NC(=O)N(Cc3ccccc3)C1(C)Oc1ccccc12 (stereo unspecified),-1,1,13,-35,0
Cc1cc(N)ccc1N1CCCC1,-1,0,58*,nt,-5
COc1ccc(C2C(C#N)=C(N)N(c3ccccc3)C3=C2C(=O)CCC3)cc1Cn1cc([N+](=O)[O-])cn1 (stereo unspecified),3,-3,99*,nt,1
O=C(Nc1ccc(Br)cc1)c1ccc(Br)c(S(=O)(=O)Nc2cccnc2)c1,-9,0,73*,-8,-5
O=C(c1ccccc1)c1cc(F)c(N2CCOCC2)cc1Cl,-8,0,-2,40,-12
O=C1CN(C(=O)c2ccco2)C(c2ccc(F)cc2)c2cc(Cl)ccc2N1 (stereo unspecified),7,-1,33,-8,nt
Cc1cc(-c2cc(C(=O)NCc3ccccc3)on2)nc(S(C)(=O)=O)n1,nt,nt,nt,nt,-12
Cc1ccc(C)n1-c1ccc(C(=O)NN)s1,-16,1,-7,-15,-2
Cc1ccc2nc(C)cc(C(=O)Nc3nccs3)c2c1,-10,1,5,-14,-1
Cc1ccc(-n2c(C)cc(C(=O)COC(=O)C3=NNC(=O)CC3)c2C)cc1,10,-1,95*,nt,-15
SMILES,S1P4 antagonist,S1P4 agonist,Lmaj promast,S1P3 antag,Mdm2 ligase inh
COc1ccc(C2=NN(C(=O)c3cccc([N+](=O)[O-])c3)C(c3cccc([N+](=O)[O-])c3)C2)cc1 (stereo unspecified),-1,-2,53*,nt,-8
COc1cc(NC(=O)Nc2ccc3c(c2)OCO3)cc(OC)c1OC,-10,1,-6,-3,2
Cc1ccccc1Nc1ncc(C#N)c(N)n1,-1,0,nt,5,-4
CCC(=O)N1CCc2cc(S(=O)(=O)NC(Cc3ccccc3)C(=O)NC3CCCCC3)ccc21 (stereo unspecified),0,4,7,-15,-10
CCN(CC)CC(O)COc1ccccc1C(=O)CCc1ccccc1 (stereo unspecified),-4,-2,95*,4,nt
CCNC(=O)c1ccc2c(c1)S(=O)(=O)c1ccccc1C2=O,5,0,4,85*,-9
O=C(Nc1ncc(S(=O)(=O)c2ccc([N+](=O)[O-])cc2)s1)c1cccnc1,7,1,nt,-5,-4
CCn1c(SCC(=O)Nc2nccs2)nnc1-c1ccc(S(=O)(=O)N2CCCCC2)cc1,-3,2,56*,-10,-6
COc1cc(CNCCSc2nnnn2C)cc(Br)c1OCc1ccccc1F,-6,2,90*,nt,-12
O=C(Nc1ccccc1Oc1ccccc1)c1ccccc1F,-16,1,31,-13,-14
CCOc1ccc2c(c1)OC(c1ccc(C)cc1)(C(F)(F)F)NC2=O (stereo unspecified),0,0,100*,-13,10
COc1cccc(OC)c1-c1nn2c(-c3cc(-c4ccccc4)n[nH]3)nnc2s1,-8,1,61*,38,-10
CCCc1nn(C)c(C(=O)Nc2ccc3ccccc3c2)c1Cl,-13,1,5,-3,-13
CCCOc1ccc(N2C(=O)CC(SC(=N)N3N=C(c4ccccc4)CC3c3ccccc3)C2=O)cc1 (stereo unspecified),1,1,98*,7,-40
CC1CCCN(c2ccc(/C=C(\C#N)c3nn(-c4ccccc4)c(N)c3C#N)cc2[N+](=O)[O-])C1 (stereo unspecified),-15,1,96*,nt,-6
Cc1ccccc1Nc1nc(N)nc(CSc2nc3ccccc3c(=O)n2C)n1,-8,2,6,nt,-9
CCOc1ccc(-c2nc(-c3cccnc3)no2)cc1OCC,-15,-1,81*,nt,-4
COc1ccc(C(=O)N2CCN(C(C)=O)CC2)cc1S(=O)(=O)N1CCOCC1,1,-2,18,-21,-5
CC(NC(=O)C(NC(=O)C1CCCN1C(=O)OC(C)(C)C)C(C)C)C(N)=O (stereo unspecified),-18,0,-6,-26,-11
COc1c(/C=N/NC(=O)c2ccncc2)c(CCN(C)C(C)=O)cc2c1OCO2,0,1,nt,-12,-12
Cc1cc(C)cc(NC(=O)C(=S)NCc2ccccc2)c1,-16,0,-4,21,-5
Oc1ccc(N2CCN(Cc3ccc(OCCCN4CCCCC4)cc3)CC2)cc1,-12,-1,48,4,-28
O=C(O)c1cc([N+](=O)[O-])cc2c1nnn2O,-18,1,-5,-13,-12
O=C(CCCc1c[nH]c2ccccc12)NCC1COc2ccccc2O1 (stereo unspecified),-10,4,55*,-4,-7
CCN1CCN(c2cc(C)c3cc(NC(=S)N4CC(C)CC(C)C4)ccc3n2)CC1 (stereo unspecified),-13,0,100*,-2,-8
Fc1ccc2[nH]c3c(N4CCc5ccccc5C4)ncnc3c2c1,-27,0,nt,11,-17
CC(=O)c1cc2c(cc1NC(=O)C1CCC1)OCO2,-7,0,-4,-10,9
Cc1ccsc1C(C(=O)NC1CCCCC1)N(C(=O)c1csnn1)C1CC1 (stereo unspecified),-6,-2,32,-8,-20
CCC(C)c1ccc(OCCn2cc(/C=N/NC(=O)CSc3nnc(C)s3)c3ccccc32)cc1 (stereo unspecified),4,-2,-3,nt,-27

# From PubChem
